Experiments:
[1] = biological target: Cyclin-dependent kinase 2 (Homo sapiens, UniProt P24941); experiment: Inhibition of CDK2
EJ = experiment: Cytotoxicity against EJ cells after 48 hrs; assay type: functional; conditions: Homo sapiens
Method in brief: (§1)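 Exponentially growing cells exposed to compound at various concentrations for 48 h, then cell numbers measured; concentration giving 50% growth inhibition determined; means of three experiments.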

[2] = biological target: Cyclin-dependent kinase 1 (Homo sapiens, UniProt P06493); experiment: Inhibition of CDK1
HCT-116 = experiment: Cytotoxicity against HCT116 cells after 48 hrs; assay type: functional; conditions: Homo sapiens, HCT-116, 48 h; method in brief: as §1
SW-620 = experiment: Cytotoxicity against SW620 cells after 48 hrs; assay type: functional; conditions: Homo sapiens, SW-620, 48 h; method in brief: as §1
MDA-MB-468 = experiment: Cytotoxicity against MDA-MB-468 cells after 48 hrs; assay type: functional; conditions: Homo sapiens, MDA-MB-468, 48 h; method in brief: as §1

Sequence of Cyclin-dependent kinase 1 (P06493 whole entry): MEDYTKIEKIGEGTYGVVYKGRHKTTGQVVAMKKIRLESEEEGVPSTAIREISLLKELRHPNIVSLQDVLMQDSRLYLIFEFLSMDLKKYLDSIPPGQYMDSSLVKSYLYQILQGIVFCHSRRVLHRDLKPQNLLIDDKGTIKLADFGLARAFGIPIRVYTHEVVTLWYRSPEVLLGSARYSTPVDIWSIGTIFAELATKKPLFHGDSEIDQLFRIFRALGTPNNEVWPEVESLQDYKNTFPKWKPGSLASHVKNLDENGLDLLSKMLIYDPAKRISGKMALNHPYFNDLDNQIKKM

| IC50 [1] | Compound | GI50 (EJ) | other results |
| --- | --- | --- | --- |
| 4000 nM | O=c1c(O)c(-c2ccc(O)c(O)c2)oc2ccccc12 | – | – |
| > 500000 nM | O=c1cc(-c2ccc(O)c(O)c2)oc2c(O)c(O)ccc12 | – | – |
| > 500000 nM | O=c1cc(-c2ccc(O)c(O)c2)oc2ccccc12 | – | – |
| 1600 nM | CCN(CC)c1cc(C)cc2c(=O)c(O)c(-c3ccc(O)c(O)c3)oc12 | – | – |
| 630 nM | Cc1cc(N)c2oc(-c3ccc(O)c(O)c3)c(O)c(=O)c2c1 | – | – |
| 4000 nM | Cc1cc(N2C(=O)CNC2=O)c2oc(-c3ccc(O)c(O)c3)c(O)c(=O)c2c1 | – | – |
| 56 nM | Cc1cc(N2C(=O)CN(C)C2=O)c2oc(-c3ccc(O)c(O)c3)c(O)c(=O)c2c1 | 1100 nM | – |
| – | Cc1cc(N2CCCS2(=O)=O)c2oc(-c3ccc(O)c(O)c3)c(O)c(=O)c2c1 | 600 nM | IC50 [2]: 130 nM; GI50 (HCT-116): 280 nM; GI50 (SW-620): 900 nM; GI50 (MDA-MB-468): 1000 nM |
| 3000 nM | Cc1cc(N2CCCC2)c2oc(-c3ccc(O)c(O)c3)c(O)c(=O)c2c1 | – | – |
| 2600 nM | Cc1cc(N2CCCCC2)c2oc(-c3ccc(O)c(O)c3)c(O)c(=O)c2c1 | – | – |
| 640 nM | Cc1cc(N2CCN(C)CC2)c2oc(-c3ccc(O)c(O)c3)c(O)c(=O)c2c1 | – | – |
| 1500 nM | Cc1cc(N2C(=O)CCC2=O)c2oc(-c3ccc(O)c(O)c3)c(O)c(=O)c2c1 | 1200 nM | – |
| – | Cc1cc(N2CCCS2(=O)=O)c2oc(-c3ccc(O)cc3)c(O)c(=O)c2c1 | 270 nM | IC50 [2]: 450 nM; GI50 (HCT-116): 340 nM; GI50 (SW-620): 570 nM; GI50 (MDA-MB-468): 620 nM |
| 1600 nM | Cc1cc(N2CCCC2=O)c2oc(-c3ccc(O)c(O)c3)c(O)c(=O)c2c1 | – | – |
| 4400 nM | Cc1cc(N2C(=O)CCCC2=O)c2oc(-c3ccc(O)c(O)c3)c(O)c(=O)c2c1 | – | – |
| – | Cc1cc(N2CCCS2(=O)=O)c2oc(-c3ccc(O)c(C#N)c3)c(O)c(=O)c2c1 | – | IC50 [2]: 160 nM |
| 1700 nM | Cc1cc(N2CCCS2(=O)=O)c2oc(-c3ccc(O)c(C(F)(F)F)c3)c(O)c(=O)c2c1 | 1300 nM | IC50 [2]: 63 nM; GI50 (HCT-116): 910 nM |
| 190 nM | Cc1cc(N2CCCS2(=O)=O)c2oc(-c3ccc(O)c(Cl)c3)c(O)c(=O)c2c1 | 65 nM | IC50 [2]: 33 nM; GI50 (HCT-116): 37 nM; GI50 (SW-620): 64 nM; GI50 (MDA-MB-468): 180 nM |
| – | Cc1cc(N2CCCS2(=O)=O)c2oc(-c3ccc(O)c(Br)c3)c(O)c(=O)c2c1 | 64 nM | IC50 [2]: 19 nM; GI50 (HCT-116): 17 nM; GI50 (SW-620): 52 nM; GI50 (MDA-MB-468): 230 nM |
| 5000 nM | O=c1c(O)c(-c2ccc(O)c(O)c2)oc2cc(O)ccc12 [FISETIN] | – | – |

| Compound | IC50 [1] | GI50 (EJ) | other results |
| --- | --- | --- | --- |
| O=c1cc(-c2ccc(O)c(O)c2)oc2cc(O)cc(O)c12 [LUTEOLIN] | 20000 nM | – | – |
| O=c1c(O)c(-c2ccc(O)c(O)c2)oc2cc(O)cc(O)c12 [QUERCETIN] | 40000 nM | – | – |

— ChEMBL document CHEMBL1148833, “3-Hydroxychromones as cyclin-dependent kinase inhibitors: synthesis and biological evaluation” (Bioorg Med Chem Lett, 2007)
